Screening data: PubChem BioAssay, several laboratories
procasp3 activ: activates human procaspase-3. P42574. recombinant procaspase-3 D3A, Ac-DEVD-pNA absorbance 405 nm. activation, % at 8.5 µM. 0.11% of 330,000 active. AID 463141;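 active = activation above the mean of all tested compounds plus 3 SD, cut at about 21% in these data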;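 also: 0% = DMSO alone and 100% = DMSO wells spiked with extra 5 µM PC-3 D3A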
Target sequence (P42574 whole entry D9A/D28A/D175A): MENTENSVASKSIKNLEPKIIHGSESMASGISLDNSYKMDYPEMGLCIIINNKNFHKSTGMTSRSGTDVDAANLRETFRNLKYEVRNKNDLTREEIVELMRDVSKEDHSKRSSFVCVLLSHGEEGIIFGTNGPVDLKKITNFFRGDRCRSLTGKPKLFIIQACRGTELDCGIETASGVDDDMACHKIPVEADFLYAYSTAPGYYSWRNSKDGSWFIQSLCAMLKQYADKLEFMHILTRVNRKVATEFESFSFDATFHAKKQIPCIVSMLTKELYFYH
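Technique: 405 nm absorbance of p-nitroaniline, reads at 0 and 120 min; Test system: Procaspase-3 D3A mutant; Incubation: 1 h enzyme-compound preincubation, then 2 h substrate reaction, 25 °C; Repeats: singlicate, each compound tested once; Benchmarks: low control DMSO wells, high control DMSO plus 5 µM PC-3 D3A.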
PolyA inhibitor: yeast polyadenylation inhibition | S. cerevisiae SKY197-pL101 polyadenylation reporter, beta-gal luminescence; efflux-impaired pdr1/pdr3 knockout yeast; score 100 = 6 SD above DMSO | activity score, % at 12 µM | 0.02% of 300,000 active | AID 1875;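 active = lowest replicate activity score at least 50, where 100 means six control SD above control mean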;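 also: yeast exposed to compound for 9 h at 30 °C; higher score means more reporter readthrough which indicates perturbed polyadenylation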
Neddylation inh: inhibitors of human cullin neddylation; P61081+Q13564; 0.58% of 360,000 active; calls only at 25 µM; AID 651699; TR-FRET cullin neddylation, biochemical; in the data active = inhibition above about 36%
VIM-2 inh: inhibitors of Pseudomonas aeruginosa VIM-2 metallo-beta-lactamase; AID 1527; purified VIM-2, nitrocefin hydrolysis, epi-absorbance fluorescence; 0.89% of 290,000 active; inhibition, % at 5.6 µM;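 active = inhibition above the mean of all tested compounds plus 3 SD, cutoff set per screening run, cut at about 7.5% in these data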;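 also: red hydrolysis product quenches plate fluorescence so inhibitors raise well fluorescence; 0% = enzyme with DMSO and 100% = DMSO without enzyme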
proCasp7 act: counter-screen: procaspase-7 (human) activation; P55210; recombinant procaspase-7, Ac-DEVD-pNA absorbance 405 nm; D23A/D198A/D206A triple mutant, cannot self-cleave; scale: DMSO 0, 5 µM enzyme 100; activation, % at 8.5 µM; 0.093% of 330,000 active; AID 463210;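 active = percent activation above the screen-wide mean plus 3 SD, cut at about 25% in these data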
Target sequence (P55210 whole entry D23A/D198A/D206A): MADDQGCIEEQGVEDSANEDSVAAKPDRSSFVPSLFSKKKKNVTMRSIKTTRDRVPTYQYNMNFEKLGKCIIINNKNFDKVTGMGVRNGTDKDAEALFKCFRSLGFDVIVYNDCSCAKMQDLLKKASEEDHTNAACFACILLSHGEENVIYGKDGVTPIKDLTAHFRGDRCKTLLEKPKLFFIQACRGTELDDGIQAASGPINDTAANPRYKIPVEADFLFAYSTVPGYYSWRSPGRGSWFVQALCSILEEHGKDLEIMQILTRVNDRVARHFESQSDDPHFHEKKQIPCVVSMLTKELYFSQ
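Test system: Procaspase-7 triple mutant (PC-7 D3A). Also added: Ac-DEVD-pNA substrate, 400 µM as added. Schedule: 1 h enzyme–compound preincubation and 2 h substrate reaction, both 25 °C. Signal: p-Nitroaniline absorbance at 405 nm, read at 0 and 120 min. Control set: low DMSO alone, high DMSO plus 5 µM PC-7.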
IMP-1 inh: blocks Pseudomonas aeruginosa IMP-1 metallo-beta-lactamase | purified IMP-1, nitrocefin hydrolysis, epi-absorbance fluorescence | 0.45% of 290,000 active | inhibition, % at 5.6 µM;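 active = inhibition above the mean plus 3 SD of all compounds in the same screening run, cut at about 4.5% in these data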;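 also: 0% = IMP-1 with DMSO and 100% = DMSO wells lacking enzyme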
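System: purified recombinant IMP-1 beta-lactamase. Medium: Zinc- and detergent-supplemented HEPES buffer, pH 7.1. Compound: one 5.6 µM dose […]. Schedule: 15 min preincubation plus 25 min reaction at 25 °C. Technique: Epi-absorbance fluorescence, 480 nm excitation, 530 nm emission.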
An asterisk follows results filed as active; i = inactive; · = not tested or not shown; + = active, no number. The list is not random: actives were taken first. Their share in the collection is about 1.7%.

SMILES	procasp3 activ	PolyA inhibitor	Neddylation inh	VIM-2 inh	proCasp7 act	IMP-1 inh
COc1cccc(/C=C2/Sc3ccc(C(=O)NCCN4CCCC4)cc3NC2=O)c1	5	5	i	11*	3	-3
CCC(C)NC(=O)c1ccccc1C(=O)NC(C)CC (stereo unspecified)	9	6	i	-1	-7	6.1*
Cc1cc(C)c2[nH]c(=O)c(CN(Cc3cccnc3)C(=S)NCCCN(C)C)cc2c1	0	7	i	9.3*	7	-2
Cc1c(NC(=O)c2cccnc2Cl)c(=O)n(-c2ccccc2)n1C	4	0	i	0	13	7.0*
O=C(Nc1sc2c(c1C(=O)O)CCCC2)c1cccs1	0	7	i	0	-12	-2
COc1ccc(C(=O)NC(=S)N2CC(C)OC(C)C2)cc1OC (stereo unspecified)	-6	3	i	-1	0	-1
COc1ccc(Nc2nc(N3CCCCC3)nc3ccccc23)c(OC)c1	-1	-5	+	7	7	-2
COc1ccccc1C(=O)NNC(=O)c1ccccc1F	-1	-5	i	-2	-4	8.6*
CCn1cc(C(=O)NC(=S)Nc2ccccc2Br)cn1	1	5	i	-2	8	-1
COC(=O)Nc1sccc1C(=O)Nc1sccc1C(=O)OC	-5	3	i	-3	13	-3
CSc1nnc(-c2ccccc2)o1	4	-10	i	-1	7	-2
COc1cc(CNCc2ccccn2)ccc1OCc1c(Cl)cccc1Cl	5	-3	i	1	-10	-3
COc1ccc(OC)c(-c2cc(C(=O)NCCCn3ccnc3)no2)c1	2	-10	i	8.4*	4	0
CN(C)C(CNC(=O)c1ccc(Br)cc1)c1ccco1 (stereo unspecified)	4	-8	i	-2	5	-4
COCC(=O)N1CCCC(N(C)CCc2ccc(OC)c(OC)c2)C1 (stereo unspecified)	1	17	i	-2	10	8.0*
Cc1cccc(CC2CC(=O)N(c3nc4ccccc4s3)C2=O)c1 (stereo unspecified)	6	-17	i	1	2	8.6*
Cc1coc2c(C)c3oc(=O)c(CCC(=O)N4C[C@H]5C[C@@H](C4)c4cccc(=O)n4C5)c(C)c3cc12	1	-6	·	7.7*	-6	-3
COc1cc2cc(CN(CCCN3CCOCC3)C(=O)Nc3ccc(F)cc3)c(=O)[nH]c2cc1OC	4	25	i	8.8*	2	0
CN(C)C(=O)COC(=O)/C=C/c1cn(-c2ccccc2)nc1-c1cccs1	-3	-5	+	1	1	-1
O=C(Nc1ccc(NC(=O)c2cccs2)cc1)c1cccs1	-6	13	i	-2	11	-4
CSc1sc(C(=O)O)c2c1C(=O)CC(C)(C)C2	7	-5	i	·	-1	·
COc1ccc(CN2CN(S(=O)(=O)c3cccs3)c3nc4ccccc4nc32)cc1	7	-9	i	-2	-4	-2
Cn1cc(S(=O)(=O)c2ccccc2)c(=O)c2cc(Cl)ccc21	-1	7	i	1	-6	1
O=C(NCc1ccccc1)c1cc(-c2cccs2)on1	3	-15	i	-2	6	-4
CC(C)CC1Nc2ncnc(N3CCN(c4ccccc4)CC3)c2N(Cc2ccccc2)C1=O (stereo unspecified)	2	84*	i	·	-2	·
SMILES	procasp3 activ	PolyA inhibitor	Neddylation inh	VIM-2 inh	proCasp7 act	IMP-1 inh
CC1(C)Cc2c(sc(NC(=O)c3ccc(S(=O)(=O)N4CCCCCC4)cc3)c2C(N)=O)C(C)(C)N1	7	-3	i	-2	-3	-4
CC(=O)Nc1cccc(NC(=O)c2cc([N+](=O)[O-])ccc2N2CCCCC2)c1	-2	·	i	·	-1	·
Cc1ccc2ccccc2c1CSc1nc(N)nc2c1ncn2CC(C)C	·	·	i	·	·	·
Cc1ccc(C)c(SCC(=O)Nc2cc(C)nn2-c2ccc(F)cc2)c1	·	·	·	-1	·	-4
Cc1cc(Nc2ccc(C)c(C)c2)c2ccccc2n1	-3	23	i	8.6*	-2	0
CC(=O)CC1OC(=O)C(Br)=C1NCc1ccccc1 (stereo unspecified)	-21	13	i	-2	-33	-3
COC(=O)c1[nH]c2cc(C)ccc2c1NC(=O)CN1CCOCC1	4	-3	i	-2	0	-2
O=C(O)c1cccc(Nc2nc3ccccc3nc2NS(=O)(=O)c2ccc(F)cc2)c1	-2	·	i	·	-3	·
O=C(O)c1ccc2c(=O)n3c(nc2c1)/C(=C/c1cccc(Cl)c1Cl)CCCC3	5	4	i	-2	8	-4
Nc1nc(NCCCN2CCOCC2)nc(Nc2ccc(F)cc2)c1[N+](=O)[O-]	-6	-10	i	8.1*	10	0
CCc1ccc(Nc2n[n+](-c3ccccc3)c(-c3ccc(N(CC)CC)cc3)s2)cc1	-18	20	i	3	-18	7.9*
COc1cccc(C(=O)Nc2ccc(C(=O)c3ccccc3)cc2)c1	9	-5	i	-1	-4	-3
Cc1c(-n2c(-c3ccccc3Cl)n[nH]c2=S)c(=O)n(-c2ccccc2)n1C	-15	25	i	74*	-8	-5
O=[N+]([O-])c1ccccc1/C=C/C=N/n1c(-c2ccco2)n[nH]c1=S	0	19	i	9.8*	-15	-2
CN(C)N=Nc1ccc(S(N)(=O)=O)cc1	11	15	i	-2	4	-1
COC(=O)C1=C(N)Oc2cc(N(C)C)ccc2C1c1ccccc1OC (stereo unspecified)	-5	7	·	-1	15	7.5*
CC(=O)N1N=C2/C(=C/c3ccccc3)CCCC2C1c1ccccc1 (stereo unspecified)	-4	-18	+	3	-5	-1
CC1=NN(c2ccc(Cl)c(C(=O)O)c2)C(=O)/C1=C\c1ccc(-c2ccc(C(=O)O)cc2)o1	·	-8	i	-2	·	7.7*
O=C(Nc1cccc2cccnc12)c1ccccc1Cl	-2	-18	i	·	4	·
COc1ccc(OC)c2c1C(=O)C(Cl)=C(Cl)C2=O	-33	-56	i	8.3*	-29	-2
Cc1ccc(S(=O)(=O)Nc2cccc3cccnc23)c([N+](=O)[O-])c1	10	72*	i	-6	-1	-3
CCCc1cc(=O)oc2cc(C)cc(OCC(=O)NCc3ccccn3)c12	3	10	·	-2	2	-1
CCCc1cc(=O)oc2cc(C)cc(OCC(=O)Nc3cccnc3)c12	-1	-9	·	12*	-6	-5
S=c1[nH]nc(-c2ccco2)n1/N=C/C(Cl)=C/c1ccccc1	-4	-9	i	8.1*	-6	-3
COC(=O)c1ccc(NC(=O)c2ccc(C)cc2)o1	-5	8	i	-1	5	5.5*
CC(=O)Nc1cccc(-c2ccnc3c2CC(C(=O)NC(C)C)O3)c1 (stereo unspecified)	·	·	i	·	·	·
